According to ChEMBL document CHEMBL1795280, “Design, synthesis and activity of a potent, selective series of N-aryl pyridinone inhibitors of p38 kinase” (Bioorg Med Chem Lett, 2011):
Calls of active or inactive are those of the source. No cut-off for these calls is given here.

Assays:
[1] = molecular target: T1, Mitogen-activated protein kinase 14 (Homo sapiens, UniProt Q16539); experiment: Inhibition of p38alpha assessed as phosphorylation of […] after 60 mins by fluorescence assay
Procedure, shortened: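 Cascade assay in which activated p38α (6 pM final) activates unactivated MK2 (1 nM), which phosphorylates FITC-labelled Hsp27 peptide (1 nM) with […]. Inhibitor 0.2–10,000 nM. Room temperature, 60 min, EDTA quench. Phospho-peptide quantified by Caliper LabChip; IC50.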

[2] = Metabolic stability in rat liver microsomes assessed as compound remaining at 2 uM after 45 mins by LC/MS analysis; assay type: ADME, Microsome; conditions: read-out: Stability
Rattus norvegicus [3] = experiment: Antiinflammatory activity in Lewis rat assessed as inhibition of LPS-induced TNFalpha production at 20 mg/kg, po administered 2 hrs before LPS challenge by ELISA; assay type: functional
Procedure, shortened: (§1)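 Adult male Lewis rats (225–250 g), fasted 18 h with free access to water. Compound or vehicle given by oral gavage (1 mL). LPS (E. coli 0111:B4) given 1 mg/kg i.v. in saline 2, 4 or 6 h later. Serum taken by cardiac puncture 90 min after LPS. TNFα quantified against a recombinant rat TNF standard curve with a four-parameter fit. Two vehicle groups per experiment, three experiments.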

[4] = Metabolic stability in human liver microsomes assessed as compound remaining at 2 uM after 45 mins by LC/MS analysis; assay type: ADME, Microsome; conditions: read-out: Stability
PBMC = experiment: Antiinflammatory activity in human PBMC assessed as inhibition of LPS-induced TNFalpha production treated 1 hr before LPS challenge measured after 18 hrs; assay type: functional, cell-based
Procedure, shortened: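 PBMCs isolated by Ficoll from heparinized blood of two healthy donors, in DMEM with 5% endotoxin-free FBS, 2.5 × 10⁵ cells/well. Pretreated 1 h with compound (0.0001–25 µM range), then stimulated 18 h with 22 ng/ml LPS. Final DMSO 0.25%. Secreted TNFα measured by MSD; IC50 reported.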

[5] = molecular target: Tyrosine-protein kinase ZAP-70 (Homo sapiens) (UniProt P43403); experiment: Inhibition of ZAP70 at 10 uM
[6] = molecular target: Interleukin-1 receptor-associated kinase 4 (Homo sapiens) (UniProt Q9NWZ3); experiment: Inhibition of IRAK4 at 10 uM
[7] = molecular target: Rho-associated protein kinase 2 (Homo sapiens) (UniProt O75116); experiment: Inhibition of ROCK2 at 10 uM
[8] = molecular target: Tyrosine-protein kinase JAK3 (Homo sapiens) (UniProt P52333); experiment: Inhibition of JAK3 at 10 uM
[9] = molecular target: Aurora kinase A (Homo sapiens) (UniProt O14965); experiment: Inhibition of AURKA at 10 uM
[10] = molecular target: Mitogen-activated protein kinase 12 (Homo sapiens) (UniProt P53778); experiment: Inhibition of p38-gamma at 10 uM
[11] = molecular target: Inhibitor of nuclear factor kappa-B kinase subunit beta (Homo sapiens) (UniProt O14920); experiment: Inhibition of IKK-beta at 10 uM
[12] = molecular target: Mitogen-activated protein kinase 3 (Homo sapiens) (UniProt P27361); experiment: Inhibition of ERK1 at 10 uM
[13] = molecular target: Cyclin-dependent kinase 2 (Homo sapiens) (UniProt P24941); experiment: Inhibition of CDK2 at 10 uM
[14] = molecular target: Dual specificity mitogen-activated protein kinase kinase 1 (Homo sapiens) (UniProt Q02750); experiment: Inhibition of MEK1 at 10 uM
[15] = Solubility of the compound; assay type: physicochemical
[16] = molecular target: Mitogen-activated protein kinase 13 (Homo sapiens) (UniProt O15264); experiment: Inhibition of p38delta at 10 uM
[17] = Clearance in iv and po dosed Sprague-Dawley rat; assay type: ADME, organism-based; conditions: in vivo
[18] = molecular target: Vascular endothelial growth factor receptor 2 (Homo sapiens) (UniProt P35968); experiment: Inhibition of VEGFR2 at 10 uM
Rattus norvegicus [19] = experiment: Antiinflammatory activity in Lewis rat assessed as inhibition of LPS-induced TNFalpha production at 5 mg/kg, po administered 4 hrs before LPS challenge by ELISA; assay type: functional; procedure, shortened: as §1
[20] = molecular target: High affinity nerve growth factor receptor (Homo sapiens) (UniProt P04629); experiment: Inhibition of TRKA at 10 uM
[21] = Inhibition of JNK at 10 uM
[22] = molecular target: Tyrosine-protein kinase Lck (Homo sapiens) (UniProt P06239); experiment: Inhibition of LCK at 10 uM
[23] = molecular target: Tyrosine-protein kinase JAK1 (Homo sapiens) (UniProt P23458); experiment: Inhibition of JAK1 at 10 uM
[24] = Inhibition of PDGFR at 10 uM
[25] = molecular target: Non-receptor tyrosine-protein kinase TYK2 (Homo sapiens) (UniProt P29597); experiment: Inhibition of TYK2 at 10 uM
[26] = Bioavailability in iv and po dosed Sprague-Dawley rat; assay type: ADME, organism-based; conditions: in vivo
[27] = molecular target: Tyrosine-protein kinase JAK2 (Homo sapiens) (UniProt O60674); experiment: Inhibition of JAK2 at 10 uM
[28] = molecular target: T1, Mitogen-activated protein kinase 14; experiment: Inhibition of p38alpha at 10 uM
[29] = molecular target: MAP kinase-activated protein kinase 2 (Homo sapiens) (UniProt P49137); experiment: Inhibition of MK2 at 10 uM
[30] = molecular target: Rho-associated protein kinase 1 (Homo sapiens) (UniProt Q13464); experiment: Inhibition of ROCK1 at 10 uM
[31] = molecular target: RAF proto-oncogene serine/threonine-protein kinase (Homo sapiens) (UniProt P04049); experiment: Inhibition of c-RAF at 10 uM
Rattus norvegicus [32] = experiment: Antiarthritic activity in Lewis rat assessed as inhibition of streptococal cell wall-induced increase of paw volume at 60 mg/kg, po qd for 10 days administered 10 days after streptococal cell wall challenge by displacement plethysmometer analysis; assay type: functional; conditions: 240 h
Procedure, shortened: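 Female Lewis rats given intraperitoneal group A streptococcal cell wall peptidoglycan-polysaccharide ([…] bodyweight). Only animals developing the acute phase were treated. Oral gavage (0.5 mL) daily from day 10 to day 21 post-SCW, with methylcellulose/Tween 20 vehicle as comparison. Four to eight animals per group, two paw volumes per animal. Paw volume measured on day 21 by water displacement plethysmometer.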

[33] = molecular target: Epidermal growth factor receptor (Homo sapiens) (UniProt P00533); experiment: Inhibition of EGFR at 10 uM
[34] = Half life in iv and po dosed Sprague-Dawley rat; assay type: ADME, organism-based; conditions: in vivo
[35] = molecular target: Mitogen-activated protein kinase 11 (Homo sapiens) (UniProt Q15759); experiment: Inhibition of p38beta at 10 uM
[36] = molecular target: Serine/threonine-protein kinase mTOR (Homo sapiens) (UniProt P42345); experiment: Inhibition of mTOR at 10 uM
[37] = molecular target: Tyrosine-protein kinase BTK (Homo sapiens) (UniProt Q06187); experiment: Inhibition of BTK at 10 uM
[38] = molecular target: Vascular endothelial growth factor receptor 1 (Homo sapiens) (UniProt P17948); experiment: Inhibition of FLT1 at 10 uM

T1 sequence (Q16539 whole entry): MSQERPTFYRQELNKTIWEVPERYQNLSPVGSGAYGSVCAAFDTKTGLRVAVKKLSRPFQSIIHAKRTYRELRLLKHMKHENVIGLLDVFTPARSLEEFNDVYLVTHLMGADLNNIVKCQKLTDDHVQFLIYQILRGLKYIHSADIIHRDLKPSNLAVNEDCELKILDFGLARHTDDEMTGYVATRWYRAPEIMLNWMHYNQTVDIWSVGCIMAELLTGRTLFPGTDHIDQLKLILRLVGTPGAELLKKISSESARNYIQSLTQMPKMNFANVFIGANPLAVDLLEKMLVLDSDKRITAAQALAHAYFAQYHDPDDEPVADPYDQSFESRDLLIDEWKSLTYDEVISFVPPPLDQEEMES
Chain of Mitogen-activated protein kinase 13 (Homo sapiens) (O15264 whole entry): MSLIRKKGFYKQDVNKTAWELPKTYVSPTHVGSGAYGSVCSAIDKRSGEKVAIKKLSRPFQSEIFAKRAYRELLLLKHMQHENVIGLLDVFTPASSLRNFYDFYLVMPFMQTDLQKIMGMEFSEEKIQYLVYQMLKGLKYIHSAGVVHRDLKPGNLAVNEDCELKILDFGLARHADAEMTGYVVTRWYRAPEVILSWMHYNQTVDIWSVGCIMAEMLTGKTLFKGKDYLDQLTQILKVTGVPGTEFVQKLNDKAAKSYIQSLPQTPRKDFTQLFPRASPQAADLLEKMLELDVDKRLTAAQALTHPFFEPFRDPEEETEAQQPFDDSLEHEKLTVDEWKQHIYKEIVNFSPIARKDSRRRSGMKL
Chain of Mitogen-activated protein kinase 3 (Homo sapiens) (P27361 whole entry): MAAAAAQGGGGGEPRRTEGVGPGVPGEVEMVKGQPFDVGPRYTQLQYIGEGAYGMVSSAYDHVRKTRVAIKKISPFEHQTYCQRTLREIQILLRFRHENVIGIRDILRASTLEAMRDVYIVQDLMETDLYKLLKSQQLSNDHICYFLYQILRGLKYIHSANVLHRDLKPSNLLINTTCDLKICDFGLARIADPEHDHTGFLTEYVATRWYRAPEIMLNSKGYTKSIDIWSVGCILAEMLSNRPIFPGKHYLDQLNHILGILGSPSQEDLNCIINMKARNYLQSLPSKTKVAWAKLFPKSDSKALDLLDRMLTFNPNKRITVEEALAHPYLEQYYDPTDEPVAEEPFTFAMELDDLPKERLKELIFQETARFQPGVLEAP
Chain of Dual specificity mitogen-activated protein kinase kinase 1 (Homo sapiens) (Q02750 whole entry): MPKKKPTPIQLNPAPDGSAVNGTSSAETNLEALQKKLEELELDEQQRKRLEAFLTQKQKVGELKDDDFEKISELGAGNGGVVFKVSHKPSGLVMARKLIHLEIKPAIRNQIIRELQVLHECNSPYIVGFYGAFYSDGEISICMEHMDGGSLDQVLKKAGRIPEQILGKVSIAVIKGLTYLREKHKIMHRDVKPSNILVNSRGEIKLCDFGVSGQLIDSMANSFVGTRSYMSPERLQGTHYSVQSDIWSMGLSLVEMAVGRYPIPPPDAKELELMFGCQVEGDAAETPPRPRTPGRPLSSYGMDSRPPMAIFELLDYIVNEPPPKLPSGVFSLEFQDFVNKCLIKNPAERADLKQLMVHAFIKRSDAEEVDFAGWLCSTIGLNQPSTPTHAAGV
Chain of Rho-associated protein kinase 2 (Homo sapiens) (O75116 whole entry, looked up): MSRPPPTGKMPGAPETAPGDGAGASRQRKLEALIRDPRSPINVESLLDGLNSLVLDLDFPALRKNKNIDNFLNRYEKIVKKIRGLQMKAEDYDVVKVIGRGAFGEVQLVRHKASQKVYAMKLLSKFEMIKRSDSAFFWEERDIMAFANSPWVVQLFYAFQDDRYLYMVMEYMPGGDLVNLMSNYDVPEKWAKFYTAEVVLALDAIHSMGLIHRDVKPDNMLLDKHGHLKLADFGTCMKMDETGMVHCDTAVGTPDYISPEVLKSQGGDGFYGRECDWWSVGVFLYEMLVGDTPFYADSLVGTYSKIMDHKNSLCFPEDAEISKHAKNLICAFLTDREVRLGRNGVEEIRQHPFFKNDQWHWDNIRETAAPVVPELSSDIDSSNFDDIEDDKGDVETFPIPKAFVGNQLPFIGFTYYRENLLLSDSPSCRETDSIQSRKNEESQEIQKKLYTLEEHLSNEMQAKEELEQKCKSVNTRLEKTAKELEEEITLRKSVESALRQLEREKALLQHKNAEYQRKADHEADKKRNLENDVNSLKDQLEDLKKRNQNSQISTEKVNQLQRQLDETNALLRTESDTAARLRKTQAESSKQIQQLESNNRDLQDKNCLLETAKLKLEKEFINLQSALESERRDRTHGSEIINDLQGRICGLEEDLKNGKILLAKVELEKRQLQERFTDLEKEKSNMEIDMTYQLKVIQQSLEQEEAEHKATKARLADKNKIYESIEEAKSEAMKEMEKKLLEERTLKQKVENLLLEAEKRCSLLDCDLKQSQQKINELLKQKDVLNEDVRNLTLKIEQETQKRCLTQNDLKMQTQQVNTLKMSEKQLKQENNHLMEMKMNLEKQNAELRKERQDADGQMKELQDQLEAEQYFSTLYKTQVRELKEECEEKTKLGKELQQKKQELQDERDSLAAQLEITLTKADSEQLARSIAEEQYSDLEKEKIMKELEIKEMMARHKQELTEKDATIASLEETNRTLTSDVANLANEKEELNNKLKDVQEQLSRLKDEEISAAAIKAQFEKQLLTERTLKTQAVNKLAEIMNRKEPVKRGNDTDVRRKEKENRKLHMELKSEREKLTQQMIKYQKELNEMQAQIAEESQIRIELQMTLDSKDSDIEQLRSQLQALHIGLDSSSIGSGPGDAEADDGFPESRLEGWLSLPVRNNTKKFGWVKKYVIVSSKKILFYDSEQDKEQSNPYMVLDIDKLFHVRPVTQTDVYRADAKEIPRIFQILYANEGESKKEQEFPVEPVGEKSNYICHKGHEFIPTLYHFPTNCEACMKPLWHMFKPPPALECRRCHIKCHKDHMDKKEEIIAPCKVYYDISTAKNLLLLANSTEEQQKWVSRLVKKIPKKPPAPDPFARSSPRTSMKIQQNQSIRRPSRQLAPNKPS
Chain of Tyrosine-protein kinase JAK2 (Homo sapiens) (O60674 whole entry): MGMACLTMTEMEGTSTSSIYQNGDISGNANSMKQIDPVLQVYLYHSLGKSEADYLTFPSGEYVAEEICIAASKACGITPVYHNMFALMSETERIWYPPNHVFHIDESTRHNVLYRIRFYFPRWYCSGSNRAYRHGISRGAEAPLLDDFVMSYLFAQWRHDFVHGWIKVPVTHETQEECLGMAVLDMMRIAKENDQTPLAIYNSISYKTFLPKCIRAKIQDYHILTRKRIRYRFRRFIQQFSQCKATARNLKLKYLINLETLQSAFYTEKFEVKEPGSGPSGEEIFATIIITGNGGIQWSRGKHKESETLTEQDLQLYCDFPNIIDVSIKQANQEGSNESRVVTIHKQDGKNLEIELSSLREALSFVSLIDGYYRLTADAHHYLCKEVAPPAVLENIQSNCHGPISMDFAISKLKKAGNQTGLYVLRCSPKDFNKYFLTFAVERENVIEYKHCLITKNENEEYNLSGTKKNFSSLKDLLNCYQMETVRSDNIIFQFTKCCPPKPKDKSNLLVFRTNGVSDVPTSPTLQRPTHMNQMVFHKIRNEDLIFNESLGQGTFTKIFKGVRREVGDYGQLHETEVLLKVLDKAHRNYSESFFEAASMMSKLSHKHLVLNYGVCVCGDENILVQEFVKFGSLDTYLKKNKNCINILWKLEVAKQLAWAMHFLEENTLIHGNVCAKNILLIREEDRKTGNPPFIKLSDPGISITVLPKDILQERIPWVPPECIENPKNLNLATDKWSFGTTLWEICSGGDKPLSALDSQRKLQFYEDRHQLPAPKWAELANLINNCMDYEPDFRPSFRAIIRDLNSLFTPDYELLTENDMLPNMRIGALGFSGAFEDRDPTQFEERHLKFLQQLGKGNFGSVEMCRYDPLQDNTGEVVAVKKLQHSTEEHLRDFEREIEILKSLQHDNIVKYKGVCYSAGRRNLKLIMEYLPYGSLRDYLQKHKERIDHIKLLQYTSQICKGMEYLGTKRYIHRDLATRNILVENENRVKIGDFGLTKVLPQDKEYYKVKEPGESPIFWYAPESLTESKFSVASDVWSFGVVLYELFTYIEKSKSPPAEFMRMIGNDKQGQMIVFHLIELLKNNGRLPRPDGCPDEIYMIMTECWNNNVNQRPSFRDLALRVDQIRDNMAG
Chain of Mitogen-activated protein kinase 12 (Homo sapiens) (P53778 whole entry): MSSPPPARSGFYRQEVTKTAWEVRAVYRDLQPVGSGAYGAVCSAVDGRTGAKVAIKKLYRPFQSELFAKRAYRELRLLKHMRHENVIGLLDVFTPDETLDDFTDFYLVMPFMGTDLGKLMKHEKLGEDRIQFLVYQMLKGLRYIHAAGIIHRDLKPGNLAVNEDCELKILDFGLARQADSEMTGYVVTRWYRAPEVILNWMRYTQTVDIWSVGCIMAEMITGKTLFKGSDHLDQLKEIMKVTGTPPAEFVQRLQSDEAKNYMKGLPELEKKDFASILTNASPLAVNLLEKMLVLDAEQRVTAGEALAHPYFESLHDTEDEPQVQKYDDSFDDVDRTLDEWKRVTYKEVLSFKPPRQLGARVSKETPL
Chain of Aurora kinase A (Homo sapiens) (O14965 whole entry): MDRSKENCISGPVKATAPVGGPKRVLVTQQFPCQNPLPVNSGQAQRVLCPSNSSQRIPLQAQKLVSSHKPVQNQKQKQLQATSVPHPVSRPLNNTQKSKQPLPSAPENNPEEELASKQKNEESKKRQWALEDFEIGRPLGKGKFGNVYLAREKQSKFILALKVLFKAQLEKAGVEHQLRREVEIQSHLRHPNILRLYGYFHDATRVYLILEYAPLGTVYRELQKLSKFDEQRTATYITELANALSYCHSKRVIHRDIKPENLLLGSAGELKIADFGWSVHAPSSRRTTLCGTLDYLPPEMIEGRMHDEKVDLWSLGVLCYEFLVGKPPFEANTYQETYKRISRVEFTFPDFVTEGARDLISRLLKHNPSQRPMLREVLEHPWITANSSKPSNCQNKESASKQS

Compound Cc1cc(OCc2ccc(F)cc2F)c(Cl)c(=O)n1-c1c(F)cc(N2CCN(C)CC2)cc1F has an IC50 [1] of 23 nM.
With Cc1cc(OCc2ccc(F)cc2F)c(Br)c(=O)n1-c1ccc(CNC(N)=O)cc1 the IC50 [1] was 142 nM.
In the case of Cc1cccc(C)c1-n1c(C)cc(OCc2ccc(F)cc2F)c(Br)c1=O, the remaining at 0.75 h, 2 µM [2] is reported as 1%, the IC50 [1] is reported as 2 nM and the inhibition in vivo at 20 mg/kg (Rattus norvegicus [3]) is reported as 66%. For the same compound, the remaining at 0.75 h, 2 µM [4] was 3% and the IC50 (PBMC) was 25 nM.
Work on O=c1c(Cl)c(OCc2ccc(F)cc2F)cc(CO)n1-c1c(F)cccc1F yielded an inhibition [5] of less than 50%, an inhibition [6] of less than 50% and an inhibition [7] of less than 50%. For the same compound, the inhibition [8] was less than 50%, the inhibition [9] was less than 50% and the inhibition [10] was less than 50%. It also gave an inhibition [11] of less than 50%, a remaining at 0.75 h, 2 µM [2] of 69% and an inhibition [12] of less than 50%. The inhibition [13] was less than 50%, the IC50 [1] was 8 nM and the inhibition [14] was less than 50%. For the same compound, the solubility [15] was less than 10 µg/mL, the inhibition [16] was less than 50% and the clearance [17] was 5.9 mL/min/kg. For the same compound, the inhibition [18] was less than 50%, the inhibition in vivo at 5 mg/kg (Rattus norvegicus [19]) was 81% and the inhibition [20] was less than 50%. It also gave an inhibition [21] of less than 50%, an inhibition [22] of less than 50% and an inhibition [23] of less than 50%. For the same compound, the inhibition [24] was less than 50%, the inhibition [25] was less than 50% and the remaining at 0.75 h, 2 µM [4] was 70%. For the same compound, the bioavailability [26] was 32%, the inhibition [27] was less than 50% and the IC50 (PBMC) was 45 nM. For the same compound, the inhibition [28] was “Active”, the inhibition [29] was less than 50% and the inhibition [30] was less than 50%. It also gave an inhibition [31] of less than 50%, an inhibition in vivo at 60 mg/kg (Rattus norvegicus [32]) of 33% and an inhibition [33] of less than 50%. The half-life [34] was 1.5 h, the inhibition [35] was “Active” and the inhibition [36] was less than 50%. It also gave an inhibition [37] of less than 50% and an inhibition [38] of less than 50%.
Cc1cc(OCc2ccc(F)cc2F)c(Br)c(=O)n1-c1ccc(CN)cc1 showed an IC50 [1] of 51 nM.
Work on Cc1cc(OCc2ccc(F)cc2F)c(Br)c(=O)n1-c1ccc(CNC(=O)CN)cc1 yielded a remaining at 0.75 h, 2 µM [2] of 91%, an IC50 [1] of 15 nM and an inhibition in vivo at 5 mg/kg (Rattus norvegicus [19]) of 64%. For the same compound, the remaining at 0.75 h, 2 µM [4] was 97% and the IC50 (PBMC) was 118 nM.
With Cc1cc(OCc2ccc(F)cc2F)c(Br)c(=O)n1-c1ccc(C(N)=O)cc1 the IC50 [1] was 122 nM.
Work on CN(C)Cc1cc(OCc2ccc(F)cc2F)c(Cl)c(=O)n1-c1c(F)cccc1F yielded an IC50 [1] of 8 nM.
Work on Cc1cc(OCc2ccc(F)cc2)c(Br)c(=O)n1-c1c(Cl)cccc1Cl yielded an IC50 [1] of 6 nM.
O=c1c(Br)c(OCc2ccc(F)cc2F)cc(CO)n1-c1c(F)cccc1F gave a remaining at 0.75 h, 2 µM [2] of 65%, an IC50 [1] of 5 nM and a solubility [15] of less than 10 µg/mL. The clearance [17] was 4 mL/min/kg, the inhibition in vivo at 5 mg/kg (Rattus norvegicus [19]) was 93% and the remaining at 0.75 h, 2 µM [4] was 39%. It also gave a bioavailability [26] of 19%, an IC50 (PBMC) of 25 nM and a half-life [34] of 8.9 h.
In the case of Cc1cc(OCc2ccc(F)cc2F)c(Br)c(=O)n1-c1c(F)cccc1F, the remaining at 0.75 h, 2 µM [2] is reported as 80%, the IC50 [1] is reported as 3 nM and the solubility [15] is reported as less than 10 µg/mL. It also gave a clearance [17] of 28.7 mL/min/kg, an inhibition in vivo at 5 mg/kg (Rattus norvegicus [19]) of 38% and a remaining at 0.75 h, 2 µM [4] of 60%. It also gave a bioavailability [26] of 19%, an IC50 (PBMC) of 22 nM and a half-life [34] of 1.9 h.
Work on Cc1cc(OCc2ccc(F)cc2F)c(Br)c(=O)n1-c1c(F)cc(OCCO)cc1F yielded a remaining at 0.75 h, 2 µM [2] of 96%, an IC50 [1] of 7 nM and an inhibition in vivo at 5 mg/kg (Rattus norvegicus [19]) of 44%. It also gave a remaining at 0.75 h, 2 µM [4] of 87% and an IC50 (PBMC) of 61 nM.
In the case of Cc1cc(OCc2ccc(F)cc2F)c(Br)c(=O)n1-c1cccc(CN)c1, the IC50 [1] is reported as 681 nM.
Work on CNC(=O)c1cccc(-n2c(C)cc(OCc3ccc(F)cc3F)c(Br)c2=O)c1 yielded a remaining at 0.75 h, 2 µM [2] of 92%, an IC50 [1] of 17 nM and a solubility [15] of less than 10 µg/mL. For the same compound, the clearance [17] was 8.1 mL/min/kg, the inhibition in vivo at 5 mg/kg (Rattus norvegicus [19]) was 70% and the remaining at 0.75 h, 2 µM [4] was 95%. For the same compound, the bioavailability [26] was 3%, the IC50 (PBMC) was 45 nM and the half-life [34] was 3.1 h.
Cc1cc(OCc2ccc(F)cc2F)c(Br)c(=O)n1-c1cccc(CNC(N)=O)c1 showed an IC50 [1] of 251 nM.
